ChEMBL document CHEMBL4342493, “Design and Optimization of 3'-(Imidazo[1,2-a]pyrazin-3-yl)-[1,1'-biphenyl]-3-carboxamides as Selective DDR1 Inhibitors” (ACS Med Chem Lett, 2020)

How the values were obtained:
[1] = biological target: T1, Dual specificity protein kinase TTK (Homo sapiens, UniProt P33981); assay: Binding affinity to wild-type human partial length TTK (N505 to V798 residues) expressed in bacterial expression system after 1 hr by Kinomescan method
T1 sequence (P33981 whole entry): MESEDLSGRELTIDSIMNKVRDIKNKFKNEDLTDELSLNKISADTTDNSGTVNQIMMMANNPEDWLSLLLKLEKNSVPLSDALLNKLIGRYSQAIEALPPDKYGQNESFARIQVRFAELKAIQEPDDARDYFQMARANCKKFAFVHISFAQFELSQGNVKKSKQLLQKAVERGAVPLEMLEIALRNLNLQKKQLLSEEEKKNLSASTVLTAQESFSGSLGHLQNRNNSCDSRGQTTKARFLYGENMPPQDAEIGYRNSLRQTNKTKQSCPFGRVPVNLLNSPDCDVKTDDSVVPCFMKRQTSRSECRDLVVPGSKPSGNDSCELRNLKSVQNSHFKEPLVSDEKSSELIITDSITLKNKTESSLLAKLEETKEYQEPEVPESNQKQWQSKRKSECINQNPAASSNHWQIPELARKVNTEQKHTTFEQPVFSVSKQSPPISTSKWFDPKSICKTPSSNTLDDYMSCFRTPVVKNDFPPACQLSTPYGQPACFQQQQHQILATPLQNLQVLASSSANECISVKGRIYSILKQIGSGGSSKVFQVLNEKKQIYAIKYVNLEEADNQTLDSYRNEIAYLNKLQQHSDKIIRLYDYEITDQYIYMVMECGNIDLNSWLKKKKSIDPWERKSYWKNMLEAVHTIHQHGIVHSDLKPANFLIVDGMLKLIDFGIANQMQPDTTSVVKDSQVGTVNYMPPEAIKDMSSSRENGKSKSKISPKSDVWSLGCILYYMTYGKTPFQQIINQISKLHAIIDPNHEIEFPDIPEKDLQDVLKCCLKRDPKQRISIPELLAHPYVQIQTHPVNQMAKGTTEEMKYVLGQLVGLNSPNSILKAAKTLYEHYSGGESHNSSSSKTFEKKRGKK
Procedure, shortened: (§1)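 KINOMEscan binding; Kd determined for DDR1 and the off-target kinases DDR2, CAMK1D, CLK4 and TTK.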

NCI-H1299 [2] = assay: Inhibition of colony formation in human H1299 cells assessed as reduction in number of colonies measured after 10 days by crystal violet staining based assay; type: functional, cell-based
Procedure, shortened: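 Colony formation in H1299 cells under continuous compound treatment for 10 days; colony number quantified and IC50 derived from dose-response.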

NCI-H1299 [3] = assay: Antimigratory activity against human H1299 cells assessed as reduction in wound closure at 1.25 uM after 24 hrs by bright field microscopic based wound healing assay relative to control; type: functional; settings: NCI-H1299, 24 h
Procedure, shortened: (§2)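 Wound healing (scratch) migration assay in H1299 cells at 1.25, 2.5 and 5.0 μM; wound closure compared with blank control groups.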

Homo sapiens = species: Homo sapiens; assay: Selectivity index, ratio of IC50 for recombinant human GST-tagged DDR2 cytoplasmic domain (427 to 855 residues) expressed in baculovirus expression system to IC50 for recombinant human GST-tagged DDR1 catalytic domain (440 to 876 residues) expressed in baculovirus expression system using Fluorescein-poly GAT as substrate incubated for 1 hr in presence of ATP by LanthaScreen Eu kinase assay
Procedure, shortened: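 Ratio of DDR2 IC50 to DDR1 IC50. Both kinases were measured by LanthaScreen Eu kinase assay. Each IC50 is the mean of three independent experiments, with variation <20%.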

NCI-H1299 [4] = assay: Antiinvasive activity against human H1299 cells after 24 hrs by crystal violet staining based transwell assay; type: functional, cell-based
Procedure, shortened: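 H1299 NSCLC cells; transwell invasion assay over 24 h with compound at 1.25, 2.5 and 5.0 μM; invasion expressed relative to blank control.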

[5] = biological target: T2, Discoidin domain-containing receptor 2 (Homo sapiens, UniProt Q16832); assay: Binding affinity to wild type human partial length DDR2 (V555 to E855 residues) expressed in mammalian expression system after 1 hr by Kinomescan method; procedure, shortened: as §1
T2 sequence (Q16832 whole entry): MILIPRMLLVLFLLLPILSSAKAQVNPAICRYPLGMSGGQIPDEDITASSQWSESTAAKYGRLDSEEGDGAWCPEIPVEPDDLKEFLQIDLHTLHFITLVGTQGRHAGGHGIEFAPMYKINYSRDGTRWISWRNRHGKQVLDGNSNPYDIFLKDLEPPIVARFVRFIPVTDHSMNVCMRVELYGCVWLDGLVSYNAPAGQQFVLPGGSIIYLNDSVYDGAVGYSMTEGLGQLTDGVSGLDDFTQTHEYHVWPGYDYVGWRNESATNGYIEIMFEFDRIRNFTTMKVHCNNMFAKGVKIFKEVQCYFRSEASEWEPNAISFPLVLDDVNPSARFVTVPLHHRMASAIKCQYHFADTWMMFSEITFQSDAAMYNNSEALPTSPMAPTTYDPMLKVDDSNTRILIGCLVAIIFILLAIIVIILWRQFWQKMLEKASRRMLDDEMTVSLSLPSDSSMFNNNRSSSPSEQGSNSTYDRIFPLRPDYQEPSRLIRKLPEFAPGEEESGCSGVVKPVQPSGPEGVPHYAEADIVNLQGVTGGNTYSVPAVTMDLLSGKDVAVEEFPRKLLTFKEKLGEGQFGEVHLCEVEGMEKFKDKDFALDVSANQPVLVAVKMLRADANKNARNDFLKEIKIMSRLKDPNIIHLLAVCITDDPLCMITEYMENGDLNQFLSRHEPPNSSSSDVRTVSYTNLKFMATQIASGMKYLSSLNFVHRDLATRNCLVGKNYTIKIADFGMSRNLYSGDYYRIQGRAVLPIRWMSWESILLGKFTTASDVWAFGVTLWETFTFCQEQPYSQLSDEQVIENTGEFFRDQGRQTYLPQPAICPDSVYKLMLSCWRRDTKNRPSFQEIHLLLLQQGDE

[6] = biological target: Mast/stem cell growth factor receptor Kit (Homo sapiens, UniProt P10721); assay: Inhibition of human recombinant His-tagged c-Kit cytoplasmic domain (544 to 976 residues) expressed in baculovirus expression system using Ser/Thr 6 peptide as substrate after 1 hr in presence of 300 uM ATP by FRET based Z'-LYTE assay
NCI-H1299 [7] = assay: Antimigratory activity against human H1299 cells assessed as reduction in wound closure at 2.5 uM after 24 hrs by bright field microscopic based wound healing assay relative to control; type: functional; settings: NCI-H1299, 24 h; procedure, shortened: as §2
[8] = biological target: Dual specificity protein kinase CLK4 (Homo sapiens, UniProt Q9HAZ1); assay: Binding affinity to wild-type human partial length CLK4 (R135 to K481 residues) expressed in bacterial expression system after 1 hr by Kinomescan method; procedure, shortened: as §1
NCI-H1299 [9] = assay: Antiproliferative activity against human H1299 cells assessed as reduction in cell viability after 72 hrs by CCK-8 assay; type: functional, cell-based; settings: NCI-H1299, 72 h
Procedure, shortened: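 CCK-8 proliferation assay in H1299 cells; IC50 derived from dose-response; means of three independent experiments.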

[10] = biological target: Calcium/calmodulin-dependent protein kinase type 1D (Homo sapiens, UniProt Q8IU85); assay: Binding affinity to wild-type human partial length CAMK1D (M1 to K299 residues) expressed in bacterial expression system after 1 hr by Kinomescan method; procedure, shortened: as §1
Chain of Calcium/calmodulin-dependent protein kinase type 1D (Q8IU85 whole entry, the tested form may be a part): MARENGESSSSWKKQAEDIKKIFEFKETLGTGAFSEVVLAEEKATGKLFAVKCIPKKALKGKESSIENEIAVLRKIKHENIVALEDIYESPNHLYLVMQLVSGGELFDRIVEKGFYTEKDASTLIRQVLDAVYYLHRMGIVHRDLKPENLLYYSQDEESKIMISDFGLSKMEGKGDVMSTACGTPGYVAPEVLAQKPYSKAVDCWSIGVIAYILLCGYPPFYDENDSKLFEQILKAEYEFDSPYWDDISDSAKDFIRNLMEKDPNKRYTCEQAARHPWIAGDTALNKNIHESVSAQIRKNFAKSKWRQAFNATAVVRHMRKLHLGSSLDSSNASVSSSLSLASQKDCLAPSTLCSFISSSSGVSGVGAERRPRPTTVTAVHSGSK

Chain of Mast/stem cell growth factor receptor Kit (P10721 whole entry, the tested form may be a part): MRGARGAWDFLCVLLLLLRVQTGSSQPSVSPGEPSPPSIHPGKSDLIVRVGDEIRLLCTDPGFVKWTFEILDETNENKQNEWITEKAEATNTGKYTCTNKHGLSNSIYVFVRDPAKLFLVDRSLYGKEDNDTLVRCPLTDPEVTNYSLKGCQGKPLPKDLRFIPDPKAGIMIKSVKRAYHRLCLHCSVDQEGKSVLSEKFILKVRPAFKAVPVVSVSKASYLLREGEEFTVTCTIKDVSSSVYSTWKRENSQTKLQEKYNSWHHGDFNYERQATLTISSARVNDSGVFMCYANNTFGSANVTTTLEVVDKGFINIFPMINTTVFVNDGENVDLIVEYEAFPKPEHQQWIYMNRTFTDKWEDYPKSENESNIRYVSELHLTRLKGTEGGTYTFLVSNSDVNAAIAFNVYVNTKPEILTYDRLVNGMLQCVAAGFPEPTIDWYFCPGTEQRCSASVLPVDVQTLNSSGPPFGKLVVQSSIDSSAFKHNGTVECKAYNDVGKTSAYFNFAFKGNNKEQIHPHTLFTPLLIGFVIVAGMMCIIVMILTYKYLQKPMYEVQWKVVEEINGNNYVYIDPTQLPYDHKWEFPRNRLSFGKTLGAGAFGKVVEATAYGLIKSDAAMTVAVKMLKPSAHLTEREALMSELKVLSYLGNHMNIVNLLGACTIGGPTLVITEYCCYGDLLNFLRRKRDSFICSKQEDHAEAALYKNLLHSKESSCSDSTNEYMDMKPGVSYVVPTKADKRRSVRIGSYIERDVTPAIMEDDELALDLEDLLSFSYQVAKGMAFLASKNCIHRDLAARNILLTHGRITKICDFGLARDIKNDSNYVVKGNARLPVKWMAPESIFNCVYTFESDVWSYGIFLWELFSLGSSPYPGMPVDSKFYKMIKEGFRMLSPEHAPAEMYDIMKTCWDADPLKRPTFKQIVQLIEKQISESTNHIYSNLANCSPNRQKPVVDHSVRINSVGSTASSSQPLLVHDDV
Chain of Dual specificity protein kinase CLK4 (Q9HAZ1 whole entry, the tested form may be a part): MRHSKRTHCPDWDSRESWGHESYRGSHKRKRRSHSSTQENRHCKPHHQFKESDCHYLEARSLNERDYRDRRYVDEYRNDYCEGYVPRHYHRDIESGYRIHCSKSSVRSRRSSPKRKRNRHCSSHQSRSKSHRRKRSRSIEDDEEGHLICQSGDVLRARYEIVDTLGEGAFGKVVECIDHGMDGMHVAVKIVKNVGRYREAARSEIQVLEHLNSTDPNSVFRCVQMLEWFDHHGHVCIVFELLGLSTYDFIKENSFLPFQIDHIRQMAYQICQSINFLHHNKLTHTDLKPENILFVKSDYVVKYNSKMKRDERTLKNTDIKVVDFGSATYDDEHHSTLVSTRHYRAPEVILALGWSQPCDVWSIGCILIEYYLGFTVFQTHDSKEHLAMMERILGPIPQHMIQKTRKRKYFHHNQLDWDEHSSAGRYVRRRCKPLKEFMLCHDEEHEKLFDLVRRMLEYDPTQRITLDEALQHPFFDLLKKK

Kd [1]: > 1000 nM
IC50 (NCI-H1299 [2]; NCI-H1299, 240 h): 46 nM
Ratio IC50 (Homo sapiens): 73
Kd [5]: 86 nM
IC50 [6]: > 10 µM
Kd [8]: > 1000 nM
IC50 (NCI-H1299 [9]): 6.6 µM
Kd [10]: > 1000 nM
SMILES: CCc1ccc(C(=O)Nc2cc(F)cc(C(F)(F)F)c2)cc1-c1cc(C)cc(-c2cnc3cnccn23)c1
inhibition (NCI-H1299 [2]): Dose-dependent effect
inhibition at 1.25 µM (NCI-H1299 [3]): 40%
inhibition (NCI-H1299 [4]): Dose-dependent effect
inhibition at 2.5 µM (NCI-H1299 [7]): 60%
